Data set [1] relates to Mustela putorius furo. As to the kind of experiment: (§1) Dose-dependent reduction in cisplatin-induced vomiting in ferrets at 0.3 mg/kg iv dose. The data set is classed as functional. In outline:
(§2)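 Ferrets were pretreated intravenously at 0.1, 0.3 or 1.0 mg/kg, then given cisplatin at 10 mg/kg iv. Retches and vomits were counted over a 4 h observation period and reported as mean counts, with n = 4 per group. Vehicle-pretreated controls (n = 4-6) were run alongside.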

Data set [2] has as its system Mustela putorius furo. As to the kind of experiment: (§3) Dose dependent reduction in cisplatin-induced retching in ferrets at 0.3 mg/kg iv dose. It counts as functional. In outline: as §2
Data set [3] deals with Mustela putorius furo. As to the kind of experiment: (§4) Dose-dependent reduction in cisplatin-induced vomiting in ferrets at 0.1 mg/kg iv dose. It counts as functional. In outline:
as §2

Data set [4] has as its system Cavia porcellus. As to the kind of experiment: Inhibitory dose (ID50) was determined after oral administration followed by resiniferatoxin (RTX) challenge 1 hour. It counts as functional. Particulars: read-out: ID50 (the source's name). In outline: (§5)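 Guinea pigs received the compound orally or intravenously at either 1 h or 24 h before a systemic resiniferatoxin challenge, each line matching its own route and interval. The challenge induces SP-mediated systemic vascular leakage. ID50 (mg/kg) was derived from dose-response data using 2-11 animals per data point.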

Data set [5] deals with Mustela putorius furo. As to the kind of experiment: inhibitory dose was determined after intravenous administration of the compound. The data set is classed as functional.
The test system of data set [6] is Mustela putorius furo. As to the kind of experiment: (§6) Dose-dependent reduction in cisplatin-induced vomiting in ferrets at 1.0 mg/kg iv dose. It counts as functional. An outline of the steps: as §2
Data set [7] relates to Cavia porcellus. As to the kind of experiment: Inhibitory dose (ID50) was determined after intravenous administration followed by resiniferatoxin (RTX) challenge 1 hour before. It counts as functional. Particulars: read-out: ID50 (the source's name). An outline of the steps:
as §5

Data set [8] concerns Mustela putorius furo. As to the kind of experiment: (§7) Dose dependent reduction in cisplatin-induced retching in ferrets at 0.1 mg/kg iv dose. It counts as functional. In outline: as §2
Data set [9] relates to Mustela putorius furo. Briefly: (§8) Dose dependent reduction in cisplatin-induced retching in ferrets at 1.0 mg/kg iv dose. The data set is classed as functional. An outline of the steps: as §2
In data set [10] the test system is Cavia porcellus. Briefly: Inhibitory dose (ID50) was determined after oral administration followed by resiniferatoxin (RTX) challenge 24 hour before. It counts as functional. As to conditions: read-out: ID50 (the source's name). In outline: as §5
Data set [11] can be described thus: Area under curve (AUC) was determined after intravenous administration in rat at a dose of 2 mg/kg. The data set is classed as ADME, organism-based. As to conditions: in vivo. Also on record: dose 2 mg/kg, route intravenous. In outline:
(§9)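 The parent antagonist was given intravenously to rats (0.2, 2 and 5 mg/kg) or dogs. AUC of the parent was taken from plasma concentration–time data, and values are averages. Plasma levels were measured by HPLC-MS/MS.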

Data set [12] is described as follows: Area under curve (AUC) was determined after intravenous administration of compound as Bis(N-methyl-D-glucamine) salt in dog at a dose of 2 mg/Kg. Particulars: in vivo. The data set is classed as ADME, organism-based, Canis lupus familiaris. An outline of the steps: (§10)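 The phosphate prodrug, as its bis(N-methyl-D-glucamine) salt, was dosed intravenously to rats (1, 8, 25 mg/kg) and dogs (0.5, 2, 32 mg/kg). The reported AUC is of the released parent antagonist in plasma, given as an average. Plasma prodrug and parent were followed by HPLC-MS/MS.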

The nature of data set [13]: Area under curve (AUC) was determined after intravenous administration in dog at a dose of 0.5 mg/kg. Also on record: dose 0.5 mg/kg, route intravenous. It counts as ADME, organism-based, Canis lupus familiaris. Particulars: in vivo. In outline:
as §9

A short description of data set [14]: Area under curve (AUC) was determined after intravenous administration of compound as Bis(N-methyl-D-glucamine) salt in dog at a dose of 32 mg/Kg. The data set is classed as ADME, organism-based, Canis lupus familiaris. As to conditions: in vivo. An outline of the steps: as §10
Data set [15] can be described thus: Area under curve was determined after intravenous administration of compound as Bis(N-methyl-D-glucamine) salt in rat at a dose 1 mg/kg. The data set is classed as ADME, organism-based. Set-up: dose 1 mg/kg, route intravenous. As to conditions: in vivo. In outline:
as §10

Data set [16] concerns Cavia porcellus. Briefly: Dose (ID50) for inhibition of SP-mediated vascular leakage was determined after oral administration followed by resiniferatoxin (RTX) challenge 1 hour. The data set is classed as functional. Particulars: read-out: ID50 (the source's name). In outline:
as §5

The test system of data set [17] is Cavia porcellus. Briefly: Dose (ID50) for inhibition of SP-mediated vascular leakage was determined after intravenous administration followed by resiniferatoxin (RTX) challenge 1 hour before. The data set is classed as functional. As to conditions: read-out: ID50 (the source's name). An outline of the steps: as §5
Data set [18] relates to Mustela putorius furo. The description is as §3. The data set is classed as functional. The source holds these as a separate data set.
The test system of data set [19] is Mustela putorius furo. The description is as §6. The data set is classed as functional. This is another data set of the same source.
The subject of data set [20] is Mustela putorius furo. Described as §7. It counts as functional. The source holds these as a separate data set.
Data set [21] deals with Mustela putorius furo. Described as §4. The data set is classed as functional. The source holds these as a separate data set.
Data set [22] has as its system Mustela putorius furo. The description is as §1. It counts as functional. The source holds these as a separate data set.
Data set [23] deals with Mustela putorius furo. Described as §8. The data set is classed as functional. This is another data set of the same source.
Data set [24] relates to Cavia porcellus. As to the kind of experiment: Dose (ID50) for inhibition of SP-mediated vascular leakage was determined after intravenous administration followed by resiniferatoxin (RTX) challenge 24 hour before. It counts as functional. Particulars: read-out: ID50 (the source's name).
Data set [25] can be described thus: Area under curve (AUC) was determined after intravenous administration of compound as Bis(N-methyl-D-glucamine) salt in dog at a dose of 0.5 mg/Kg. It counts as ADME, organism-based, Canis lupus familiaris. Particulars: in vivo. An outline of the steps:
as §10

Data set [26] in a line: Area under curve was determined after intravenous administration of compound as Bis(N-methyl-D-glucamine) salt in rat at a dose 8 mg/kg. Also on record: dose 8 mg/kg, route intravenous. As to conditions: in vivo. It counts as ADME, organism-based. In outline: as §10
Data set [27] in a line: Area under curve (AUC) was determined after intravenous administration in rat at a dose of 5 mg/kg. It counts as ADME, organism-based. Set-up: dose 5 mg/kg, route intravenous. Particulars: in vivo. An outline of the steps:
as §9

Data set [28] can be described thus: Area under curve (AUC) was determined after intravenous administration of compound as Bis(N-methyl-D-glucamine) salt in rat at a dose 25 mg/Kg. The data set is classed as ADME, organism-based. Particulars: in vivo. In outline:
as §10

A short description of data set [29]: Area under curve (AUC) was determined after intravenous administration in dog at a dose of 2 mg/kg. The data set is classed as ADME, organism-based, Canis lupus familiaris. Also on record: dose 2 mg/kg, route intravenous. As to conditions: in vivo. An outline of the steps: as §9

As to `CNC[C@H](O)[C@@H](O)[C@H](O)[C@H](O)CO.C[C@@H](O[C@H]1OCCN(Cc2nc(O)n(P(=O)(O)O)n2)[C@H]1c1ccc(F)cc1)c1cc(C(F)(F)F)cc(C(F)(F)F)c1`, the Incidence_count in the data set on Mustela putorius furo [1] is 4; in the data set on Mustela putorius furo [2], 26; in the data set with Mustela putorius furo [3], 16; in the data set with Mustela putorius furo [6], 1; in the data set on Mustela putorius furo [8], 115; in the data set with Mustela putorius furo [9] it was 2. Further, the results for the ED50 with Cavia porcellus [4], with Cavia porcellus [7] and in the data set on Cavia porcellus [10] were 0.016 mg/kg, 0.006 mg/kg and 0.9 mg/kg, respectively. The same molecule returned an ID90 with Mustela putorius furo [5] of 0.8 mg/kg.

For the molecule `C[C@@H](O[C@H]1OCCN(Cc2n[nH]c(=O)[nH]2)[C@H]1c1ccc(F)cc1)c1cc(C(F)(F)F)cc(C(F)(F)F)c1` [APREPITANT], the AUC in data set [11] amounted to 2700 ng·h/mL; in data set [12], 8900 ng·h/mL; in data set [13], 3800 ng·h/mL; in data set [14], 370000 ng·h/mL; in [15] it was 570 ng·h/mL; in data set [25], 1100 ng·h/mL. The AUC in data set [26] was 6300 ng·h/mL; in data set [27], 6400 ng·h/mL; in data set [28], 22000 ng·h/mL; in data set [29] it was 38000 ng·h/mL. The figures for the ED50 with Cavia porcellus [16], in the data set with Cavia porcellus [17] and with Cavia porcellus [24] were 0.012 mg/kg, 0.002 mg/kg and 0.5 mg/kg, respectively. The Incidence_count in the data set with Mustela putorius furo [18] is on record as 5; in the data set on Mustela putorius furo [19], 0; with Mustela putorius furo [20] it was 90; in the data set with Mustela putorius furo [21], 13; with Mustela putorius furo [22], 1; in the data set with Mustela putorius furo [23], 0. The molecule also showed an ID90 with Mustela putorius furo [5] of 0.3 mg/kg.
